The species named for data set [1] is Oryctolagus cuniculus. The data set can be described thus: In vitro intrinsic activity was determined against rabbit aorta and percent increase in blood pressure was reported. In kind it is functional.
Data set [2] deals with Rattus norvegicus. Nature of the data set: In vivo intrinsic activity was determined against rat aorta and percent increase in blood pressure was reported. In kind it is functional. The method in brief:
(§1)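 Male Wistar rats (~250 g) are anesthetized with urethane 1.4 g/kg sc, with jugular vein and carotid artery cannulated. Peptides are diluted in 0.9% saline from 1 mg/mL aqueous stocks and injected intravenously. Arterial blood pressure is recorded through the carotid cannula with a pressure transducer.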

Data set [3] is filed under the species Oryctolagus cuniculus. The data set can be described thus: In vitro intrinsic activity was determined against rabbit aorta and time taken to ralax maximally contracted tissue to 25% was reported. In kind it is functional. On the set-up: unit not given beside the values. The method in brief: (§2)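 Aortic strips are held in an aerated (95% O2/5% CO2) bath under 2.0 g tension after a 60–90 min equilibration. At maximal agonist contraction, unbound peptide is removed by several washes and the time for tension to fall back toward the pre-contraction level is recorded. Peptides are diluted in 0.9% saline from 1 mg/mL aqueous stocks immediately before use.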

The species entered for data set [4] is Oryctolagus cuniculus. The data set can be described thus: In vitro intrinsic activity was determined against rabbit aorta and expressed as alpha E. In kind it is functional. The method in brief: (§3)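 Isolated aortic tissue in a bath aerated with 95% O2/5% CO2 under 2.0 g initial tension, readjusted during a 60–90 min equilibration with bath fluid changed every 10–15 min. Concentrations are final bath concentrations. Peptides are kept as 1 mg/mL stocks in distilled water at -20 °C for up to 14 days and diluted in 0.9% saline just before use.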

For data set [5], the species on record is Oryctolagus cuniculus. Nature of the data set: In vitro intrinsic activity against rabbit aorta and value was reported as factor between the hypertensin and the compound. In kind it is functional. The method in brief:
as §3

Data set [6] deals with Rattus norvegicus. The data set can be described thus: In vivo intrinsic activity against rat aorta and value was reported as factor between the hypertensin and the compound. In kind it is functional. Summed up:
as §1

The species entered for data set [7] is Oryctolagus cuniculus. The data set can be described thus: In vitro intrinsic activity was determined against rabbit aorta and expressed as factor F at t3/4. In kind it is functional.
The species entered for data set [8] is Oryctolagus cuniculus. The data set can be described thus: In vitro intrinsic activity was determined against rabbit aorta and expressed as factor F at t1/2. In kind it is functional.
For data set [9], the species on record is Oryctolagus cuniculus. Nature of the data set: In vitro intrinsic activity was determined against rabbit aorta and expressed as negative logarithm of half maximal dose. Summed up: as §3
For data set [10], the species on record is Oryctolagus cuniculus. The data set can be described thus: In vitro intrinsic activity was determined against rabbit aorta and time taken to ralax maximally contracted tissue to 50% was reported. In kind it is functional. The method in brief:
as §2

Regarding `CCCN(CCC)C(=O)C[C@H](N)C(=O)N[C@@H](CCCN=C(N)N)C(=O)N[C@H](C(=O)N[C@@H](Cc1ccc(O)cc1)C(=O)N[C@H](C(=O)N[C@@H](Cc1c[nH]cn1)C(=O)N1CCC[C@H]1C(=O)N[C@@H](Cc1ccccc1)C(=O)O)[C@@H](C)CC)C(C)C` [listing 1 of 2 here], the “Increase in blood pressure” value in the data set filed under Oryctolagus cuniculus [1] came out at 16%; in the data set on Rattus norvegicus [2], 9%. This molecule also showed a T3/4 in the data set filed under Oryctolagus cuniculus [3] of 44. The “Alpha E” value in the data set filed under Oryctolagus cuniculus [4] was 1. The Activity in the data set listed under Oryctolagus cuniculus [5] is reported as 6.3. The “Activity Factor” value with Rattus norvegicus [6] came out at 11.1. Further, the F3/4 in the data set listed under Oryctolagus cuniculus [7] is recorded as 5.1. This molecule came in with an F1/2 in the data set listed under Oryctolagus cuniculus [8] of 3.7.
`CC[C@H](C)[C@H](NC(=O)[C@H](Cc1ccc(O)cc1)NC(=O)[C@@H](NC(=O)[C@H](CCCN=C(N)N)NC(=O)[C@@H](N)CC(=O)N(C(C)C)C(C)C)C(C)C)C(=O)N[C@@H](Cc1c[nH]cn1)C(=O)N1CCC[C@H]1C(=O)N[C@@H](Cc1ccccc1)C(=O)O` [listing 1 of 2 here] had a pD2 in the data set filed under Oryctolagus cuniculus [9] of 6.69.
Consider `CC[C@H](C)[C@H](NC(=O)[C@H](Cc1ccc(O)cc1)NC(=O)[C@@H](NC(=O)[C@H](CCCN=C(N)N)NC(=O)[C@@H](N)CC(=O)N(C)C)C(C)C)C(=O)N[C@@H](Cc1c[nH]cn1)C(=O)N1CCC[C@@H]1C(=O)N[C@@H](Cc1ccccc1)C(=O)O`, for which the T1/2 in the data set listed under Oryctolagus cuniculus [10] is 6.7.
The molecule `CCCN(CCC)C(=O)C[C@H](N)C(=O)N[C@@H](CCCN=C(N)N)C(=O)N[C@H](C(=O)N[C@@H](Cc1ccc(O)cc1)C(=O)N[C@H](C(=O)N[C@@H](Cc1c[nH]cn1)C(=O)N1CCC[C@@H]1C(=O)N[C@@H](Cc1ccccc1)C(=O)O)[C@@H](C)CC)C(C)C` registered a T1/2 in the data set listed under Oryctolagus cuniculus [10] of 18.7.
Regarding `CC[C@H](C)[C@H](NC(=O)[C@H](Cc1ccc(O)cc1)NC(=O)[C@@H](NC(=O)[C@H](CCCN=C(N)N)NC(=O)[C@@H](N)CC(=O)N(C)C)C(C)C)C(=O)N[C@@H](Cc1c[nH]cn1)C(=O)N1CCC[C@H]1C(=O)N[C@@H](Cc1ccccc1)C(=O)O` [listing 1 of 2 here], the pD2 in the data set listed under Oryctolagus cuniculus [9] was 7.39.
The same measure, in the same setting: next, `CCCN(CCC)C(=O)C[C@H](N)C(=O)N[C@@H](CCCN=C(N)N)C(=O)N[C@H](C(=O)N[C@@H](Cc1ccc(O)cc1)C(=O)N[C@H](C(=O)N[C@@H](Cc1c[nH]cn1)C(=O)N1CCC[C@H]1C(=O)N[C@@H](Cc1ccccc1)C(=O)O)[C@@H](C)CC)C(C)C` [listing 2 of 2 here]: 6.93.
As for `CC[C@H](C)[C@H](NC(=O)[C@H](Cc1ccc(O)cc1)NC(=O)[C@@H](NC(=O)[C@H](CCCN=C(N)N)NC(=O)[C@@H](N)CC(=O)N(C(C)C)C(C)C)C(C)C)C(=O)N[C@@H](Cc1c[nH]cn1)C(=O)N1CCC[C@H]1C(=O)N[C@@H](Cc1ccccc1)C(=O)O` [listing 2 of 2 here], the results for the “Increase in blood pressure” value in the data set filed under Oryctolagus cuniculus [1] and in the data set on Rattus norvegicus [2] were 9% and 7%, respectively. Moreover, in the data set listed under Oryctolagus cuniculus [3], the T3/4 amounted to 36.7. Moreover, in the data set filed under Oryctolagus cuniculus [4], the “Alpha E” value is 1. In the data set filed under Oryctolagus cuniculus [5], this molecule yielded an Activity of 11. In addition, in the data set on Rattus norvegicus [6], the “Activity Factor” value worked out at 14.3. The molecule also had an F3/4 in the data set filed under Oryctolagus cuniculus [7] of 4.2. This molecule had an F1/2 in the data set filed under Oryctolagus cuniculus [8] of 2.9.
Regarding `CC[C@H](C)[C@H](NC(=O)[C@H](Cc1ccc(O)cc1)NC(=O)[C@@H](NC(=O)[C@H](CCCN=C(N)N)NC(=O)[C@@H](N)CC(=O)N(C)C)C(C)C)C(=O)N[C@@H](Cc1c[nH]cn1)C(=O)N1CCC[C@H]1C(=O)N[C@@H](Cc1ccccc1)C(=O)O` [listing 2 of 2 here], the entries for the “Increase in blood pressure” value in the data set filed under Oryctolagus cuniculus [1] and in the data set with Rattus norvegicus [2] were 46% and 30%, respectively. Moreover, the T3/4 in the data set listed under Oryctolagus cuniculus [3] worked out at 20. Further, the “Alpha E” value in the data set listed under Oryctolagus cuniculus [4] amounted to 1. In the data set listed under Oryctolagus cuniculus [5], this molecule showed an Activity of 2.2. Moreover, in the data set on Rattus norvegicus [6], the “Activity Factor” value was found to be 3.3. In the data set filed under Oryctolagus cuniculus [7], this molecule had an F3/4 of 2.3. Also, the F1/2 in the data set listed under Oryctolagus cuniculus [8] came out at 1.3.
H-NRVYIHPF-OH: the T1/2 in the data set listed under Oryctolagus cuniculus [10] was 5. The “Increase in blood pressure” value in the data set listed under Oryctolagus cuniculus [1] and in the data set on Rattus norvegicus [2] was 100% in each case. In the data set filed under Oryctolagus cuniculus [3], the T3/4 is reported as 8.7. Further, the “Alpha E” value in the data set listed under Oryctolagus cuniculus [4] was 1. The molecule also displayed an Activity in the data set filed under Oryctolagus cuniculus [5] of 1. In addition, the “Activity Factor” value in the data set with Rattus norvegicus [6] came out at 1. The same molecule returned an F3/4 in the data set listed under Oryctolagus cuniculus [7] of 1. Also, the pD2 in the data set listed under Oryctolagus cuniculus [9] is 7.73. The molecule also had an F1/2 in the data set filed under Oryctolagus cuniculus [8] of 1.
`CC[C@H](C)[C@H](NC(=O)[C@H](Cc1ccc(O)cc1)NC(=O)[C@@H](NC(=O)[C@H](CCCN=C(N)N)NC(=O)[C@@H](N)CC(=O)N(C(C)C)C(C)C)C(C)C)C(=O)N[C@@H](Cc1c[nH]cn1)C(=O)N1CCC[C@@H]1C(=O)N[C@@H](Cc1ccccc1)C(=O)O`: in the data set filed under Oryctolagus cuniculus [10], the T1/2 was 14.3.

(Values after ChEMBL document CHEMBL1121786, “Studies on position 1 of angiotensin II: effects on affinity and duration of action from alkyl amide substitution” (J Med Chem, 1981).)
